Assay results: ChEMBL document CHEMBL1139386, “Discovery of novel CB2 receptor ligands by a pharmacophore-based virtual screening workflow” (J Med Chem, 2009)

What was measured:
Homo sapiens = species: Homo sapiens; assay: Selectivity ratio of Ki for human CB1 receptor to Ki for human CB2 receptor
How it was run: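 Ki ratio from radioligand displacement on membranes overexpressing human CB1 (7.16 µg, 0.39 nM radioligand) or CB2 (3.8 µg, 0.11 nM radioligand). Incubation 90 min at 30 °C in Tris/EGTA/MgCl2/BSA buffer, pH 7.4, then GF/C filtration and scintillation counting; nonspecific binding with 10 µM reference ligand. IC50 from Hill plots; three independent experiments in triplicate.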

Cannabinoid receptor 1 [1] = target: T1, Cannabinoid receptor 1 (Homo sapiens, UniProt P21554); assay: Displacement of [3H]CP-55940 from human recombinant CB1 receptor
T1 sequence (P21554 whole entry): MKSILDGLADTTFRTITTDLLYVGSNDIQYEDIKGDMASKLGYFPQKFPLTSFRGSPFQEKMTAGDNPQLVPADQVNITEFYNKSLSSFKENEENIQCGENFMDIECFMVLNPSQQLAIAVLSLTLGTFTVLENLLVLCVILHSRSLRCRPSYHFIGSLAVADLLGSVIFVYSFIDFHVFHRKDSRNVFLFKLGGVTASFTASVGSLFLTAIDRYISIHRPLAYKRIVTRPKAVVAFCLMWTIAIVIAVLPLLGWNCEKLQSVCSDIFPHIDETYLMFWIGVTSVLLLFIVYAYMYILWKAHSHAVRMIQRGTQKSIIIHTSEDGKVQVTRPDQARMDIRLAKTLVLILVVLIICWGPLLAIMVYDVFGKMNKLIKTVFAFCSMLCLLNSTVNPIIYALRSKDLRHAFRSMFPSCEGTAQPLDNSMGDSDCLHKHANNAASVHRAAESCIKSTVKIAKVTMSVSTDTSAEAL

Cannabinoid receptor 2 [2] = target: T2, Cannabinoid receptor 2 (Homo sapiens, UniProt P34972); assay: Displacement of [3H]CP-55940 from human recombinant CB2 receptor
T2 sequence (P34972 whole entry): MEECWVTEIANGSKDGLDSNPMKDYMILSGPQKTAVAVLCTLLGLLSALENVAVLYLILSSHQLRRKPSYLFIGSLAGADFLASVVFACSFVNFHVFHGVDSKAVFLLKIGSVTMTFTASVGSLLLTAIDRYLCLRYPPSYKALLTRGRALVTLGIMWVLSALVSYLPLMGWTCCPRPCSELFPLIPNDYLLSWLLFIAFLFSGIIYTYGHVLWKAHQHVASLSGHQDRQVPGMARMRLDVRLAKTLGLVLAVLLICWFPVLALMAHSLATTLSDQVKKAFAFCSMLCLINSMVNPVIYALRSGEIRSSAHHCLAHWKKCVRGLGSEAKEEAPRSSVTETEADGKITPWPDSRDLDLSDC
How it was run: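 Membranes from cells recombinantly overexpressing CB2 (Bmax 4.7 pmol/mg protein), 3.8 µg, in binding buffer (50 mM Tris-HCl, 2.5 mM EGTA, 5 mM MgCl2, 0.5 mg/mL fatty-acid-free BSA, pH 7.4) with 0.11 nM radioligand. Compounds were tested at varying concentrations, with nonspecific binding defined by 10 µM reference ligand. Incubation was 90 min at 30 °C, followed by PEI-soaked GF/C filtration and scintillation counting. Data were normalized and Hill-linearized to give IC50 and Ki (three experiments, triplicate).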

Cannabinoid receptor 1 [3] = target: T1, Cannabinoid receptor 1; assay: Binding affinity to CB1 receptor
Cannabinoid receptor 2 [4] = target: T2, Cannabinoid receptor 2; assay: Binding affinity to CB2 receptor
[5] = Selectivity ratio of Ki for CB1 receptor to Ki for CB2 receptor
Cannabinoid receptor 2 [6] = target: T2, Cannabinoid receptor 2; assay: Agonist activity at human CB2 receptor expressed in CHO-K1 cells assessed as forskolin-stimulated cAMP release; type: functional, cell-based; details: filed as partial agonist
How it was run: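 CHO-K1 cells expressing hCB2, plated at 3×10^5 cells/mL overnight, were preincubated 10 min in supplement-free RPMI 1640 with 500 µM IBMX. Test compounds were added at several concentrations for 30 min at 37 °C, then 20 µM forskolin for a further 30 min at 37 °C. Intracellular cAMP was read by EFC chemiluminescence, with a high-affinity CB ligand as positive control.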

Compound | Ratio Ki (Homo sapiens) | Ki (Cannabinoid receptor 1 [1]) | Ki (Cannabinoid receptor 2 [2]) | further results
CCS(=O)(=O)n1c2c(c3cc(C(=O)N4CCC(OC)CC4)ccc31)CN(C1CCCC1)C2 | 77 | – | – | –
COc1ccc(OC)c(N(CC(=O)NCc2ccncc2)S(=O)(=O)c2ccc(C)cc2)c1 | > 37 | > 50 nM | 1.35 nM | –
CCCCCCC(C)(C)c1cc(OC)c([C@H]2C=C(CO)[C@@H]3C[C@H]2C3(C)C)c(OC)c1 | – | – | – | Ki (Cannabinoid receptor 1 [3]): 10000 nM
CCc1ccccc1NC(=O)CSc1nnc(-c2ccccc2OC)n1-c1ccccc1 | > 23 | > 50 nM | 2.1 nM | –
Cc1cccc(-c2nnc(SCC(=O)NC3CCCCC3)n2Cc2ccccc2)c1 | > 2 | > 50 nM | < 25 nM | –
CC(=O)n1c2c(c3cc(C(=O)N4CCC(C)CC4)ccc31)CN(C1CCCC1)C2 | 26 | – | – | –
CCCCSc1nc2c(c(=O)n1CCc1ccccc1)C1(CCCC1)Cc1ccccc1-2 | > 2 | > 50 nM | < 25 nM | –
CCCC(C)(C)c1ccc2c(c1)OC(C)(C)[C@@H]1CC=C(C)C[C@@H]21 | 35 | 0.797 nM | 0.023 nM | Ki (Cannabinoid receptor 1 [3]): 677 nM; Ki (Cannabinoid receptor 2 [4]): 3.4 nM; Ratio Ki [5]: 199
CCCn1cc(C(=O)c2ccc(C)c3ccccc23)c2ccccc21 | 173 | 1050 nM | – | –
COc1ccc2c(c1)c(CCN1CCOCC1)c(C)n2C(=O)c1cccc(Cl)c1Cl | – | – | – | Ratio Ki [5]: 160
CCCCCN(CCCCC)C(=O)c1ccccc1C(=O)Nc1ccc(Br)cc1 | > 2 | > 50 nM | < 25 nM | –
CN1CCCC[C@@H]1Cn1cc(C(=O)c2cc([N+](=O)[O-])ccc2I)c2ccccc21 | – | – | – | Ki (Cannabinoid receptor 1 [3]): 5000 nM; Ki (Cannabinoid receptor 2 [4]): 15.1 nM; Ratio Ki [5]: 331
COc1ccc2c(c1)c(CC(=O)N1CCOCC1)c(C)n2C(=O)c1cccc(Cl)c1Cl | 146 | – | – | –
CCCCCCc1cc(O)c2c(c1)OC(C)(C)C1=C2CCN(C)C1 | > 27 | > 50 nM | 1.78 nM | Activity (Cannabinoid receptor 2 [6]): Partial agonist
CCCCCCC(C)(C)c1cc(OC)c(C2(O)CCOCC2)c(OC)c1 | > 29 | > 10000 nM | 342 nM | –
CCCN1Cc2c(n(S(=O)(=O)CC)c3ccc(C(=O)N4CCC(C)CC4)cc23)C1 | 54 | – | – | –
CCCn1c(C)c(C(=O)c2cccc3cc(OC)ccc23)c2ccccc21 | > 333 | > 10000 nM | – | –
CCCCCC(C)(C)c1cc(OC)c2c(c1)OC(C)(C)[C@@H]1CCC(C)=C[C@@H]21 | 174 | – | – | –
CCCCCn1cc(C(=O)c2cc3ccccc3cc2OC)c2ccccc21 | – | – | – | Ki (Cannabinoid receptor 1 [3]): 381 nM; Ki (Cannabinoid receptor 2 [4]): 7.2 nM; Ratio Ki [5]: 53
CCCCCCC(C)(C)c1cc(O)c2c(c1)oc(=O)c1ccc(O)cc12 | 488 | 400 nM | 0.82 nM | –
COc1ccc2c(c1)c(CN1CCOCC1)c(C)n2C(=O)c1cccc(Cl)c1Cl | 153 | – | – | –
O=C(NCC1CCOCC1)c1cnc(Nc2ccc(Cl)cc2Cl)nc1C(F)(F)F [GW842166X] | > 600 | – | – | EC50 (Cannabinoid receptor 1 [1]): > 30000 nM
CCOc1ccc(N(CC(=O)N[C@@H](C)CC)S(=O)(=O)c2ccc(Br)cc2)cc1 | > 2 | > 50 nM | < 25 nM | –
CCCCCn1c(C)c(C(=O)c2c(OC)ccc3ccccc23)c2ccccc21 | 34 | 1380 nM | – | –
CCCCCCC(C)(C)c1cc(OC)c([C@@]2(O)CCC[C@@H](C)C2)c(OC)c1 | 220 | 5060 nM | 23 nM | –
CC1CCN(C(=O)c2ccc3c(c2)c2c(n3S(C)(=O)=O)CN(C3CCCC3)C2)CC1 | 35 | – | – | –
